SENP8 block-1 – human SENP8 protease inhibitors, primary screen, biochemical, fluorescence, Nedd8 protein substrate, uHTS; AID 602440, 2012; 0.64% of 360,000 active; inhibition, % at 20 µM; Sentrin-specific protease 8 (Homo sapiens), Q96LD8; recombinant SENP8; in the data active means inhibition mostly above about 40%, no sharp cut-off; inactive means mostly below about 27%
Target sequence (Q96LD8 whole entry, looked up): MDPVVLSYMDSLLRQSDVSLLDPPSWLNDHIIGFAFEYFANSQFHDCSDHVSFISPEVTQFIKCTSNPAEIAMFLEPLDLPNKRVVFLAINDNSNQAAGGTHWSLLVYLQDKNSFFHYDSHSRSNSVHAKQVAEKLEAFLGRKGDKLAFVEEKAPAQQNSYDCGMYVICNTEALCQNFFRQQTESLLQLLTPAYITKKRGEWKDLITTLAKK
SENP1 FRET inh – human SENP1 catalytic domain inhibitors, primary screen, biochemical, FRET, uHTS; inhibition, % at 10 µM; recombinant SENP1 catalytic domain, CyPet-SUMO1-YPet FRET cleavage; Sentrin-specific protease 1 (Homo sapiens), Q9P0U3; 0.21% of 360,000 active;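 active means inhibition at least 30% at 10 µM, raw YFP signal under a set limit, fluorescence ratio 0.5 to 1.5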
Target sequence (Q9P0U3 419-644 limits assumed): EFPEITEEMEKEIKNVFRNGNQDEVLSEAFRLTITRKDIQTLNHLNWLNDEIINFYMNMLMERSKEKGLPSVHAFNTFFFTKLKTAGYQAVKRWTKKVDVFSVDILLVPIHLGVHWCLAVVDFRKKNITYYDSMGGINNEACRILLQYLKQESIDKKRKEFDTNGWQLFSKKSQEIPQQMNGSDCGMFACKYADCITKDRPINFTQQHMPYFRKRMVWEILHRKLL
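material = recombinant human SENP1 catalytic domain, His6-tagged | quantity = 20 pM enzyme | reagent = 25 nM SUMO1 FRET substrate | compound dosing = 10 µM single point, 0.5% DMSO | timing = 50 min enzyme reaction, room temperature, light-protected | detection = FRET, CFP and YFP emission | control set = no-enzyme low, enzyme-DMSO high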
SENP7 block – SENP7 protease inhibitors, primary screen, biochemical, luminescence, uHTS | Sentrin-specific protease 7 (Homo sapiens), Q9BQF6 | recombinant SENP7, Z-RLRGG-aminoluciferin luminescence, 40 min | inhibition, % at 5 µM | 1.5% of 330,000 active | AID 434973, 2010;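 active means inhibition above about 50% at the single test dose, limit read from the data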
SENP8 block-2 – SENP8 protease inhibitors, primary screen, biochemical, luminescence | inhibition, % at 10 µM | 1.2% of 330,000 active | purified SENP8, Z-RLRGG-aminoluciferin cleavage; in the data active means inhibition above about 50%
SENP6 inh – SENP6 protease inhibitors, primary screen, biochemical, luminescence, uHTS; 1.8% of 330,000 active; Recombinant SENP6 catalytic domain, aminoluciferin luminescence; inhibition, % at 10 µM; Sentrin-specific protease 6 (Homo sapiens), Q9GZR1;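 active means inhibition above about 50% at the single tested dose, limit read from the data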
Large screens that a line does not name were inactive. The list is not random: actives were taken first. Their share in the collection is about 2.5%.

O=C(c1ccccc1)c1ccc(O)cc1O	SENP1 FRET inh 53.6
O=C(c1ccc(N2CCOCC2)cc1[N+](=O)[O-])N1CCOCC1	none
Cc1[nH]n(-c2ccccc2)c(=O)c1C=Nc1ccc(S(=O)(=O)Nc2nccs2)cc1	SENP8 block-1 44
COc1nc(-c2ccc(Cl)cc2)ccc1-c1noc(-c2ccco2)n1	none
COc1ccccc1N1CCN(C2=Nc3cccc4cccc2c34)CC1	SENP1 FRET inh 95
COc1ccc(CNC(=O)Cn2nc([N+](=O)[O-])c(Br)c2C)cc1OC	none
CC(C)NC[C@@H](O)c1ccc(O)c(O)c1	SENP8 block-1 44
Nc1nnnn1/N=C/c1cc(Cl)cc(Cl)c1OCc1ccc(Cl)cc1Cl	SENP1 FRET inh 53
N/C(=N\OC(=O)/C=C/c1ccccc1)c1cccnc1	none
N/C(=N\OC(=O)c1cccc2ccccc12)c1cccc([N+](=O)[O-])c1	none
O=[N+]([O-])c1cc(Cl)cc(/C=N/Nc2nc3ccccc3s2)c1O	SENP6 inh 54
N#CNc1nc(O)cc(=O)[nH]1	SENP1 FRET inh 29
CCOc1cc(/C=C2\N=C(SCC)SC2=O)cc([N+](=O)[O-])c1OC(C)=O	none
O=C1C=C(Nc2cccnc2)c2ccccc2C1=O	SENP8 block-1 91 (no result: SENP7 block, SENP8 block-2, SENP6 inh)
COc1cc(/C=C2\SC(=S)N(NC(=O)c3ccncc3)C2=O)ccc1O	SENP1 FRET inh 48.8
O=[N+]([O-])c1cc2c(cc1C=Nc1ccccc1)OCO2	SENP6 inh 57
CCOC(=O)[C@]12CCC=C1N(Cc1ccccc1)C(=O)[C@H](CC(=O)NCCC(C)C)C2	none (no result: SENP7 block, SENP8 block-2, SENP6 inh)
CC1=NN(c2nc(-c3ccc(Cl)cc3)cs2)C(=O)C1	none
COCC(=O)Nc1sc2c(c1C(=O)OC)CCCC2	none
COC(=O)CC1OCC=C2CN3CCC45C6=CC(=O)C(=O)C([N+](=O)[O-])=C6NC4C1C2CC35 (stereo unspecified)	SENP8 block-1 110 (no result: SENP7 block, SENP8 block-2, SENP6 inh)
CC(Sc1nnc2ccccn12)C(=O)Nc1ccc2c(c1)OCO2 (stereo unspecified)	none
CCOc1ccc2nc(N3C(=O)/C(=C/c4ccc(Cl)cc4)NC3=S)sc2c1	SENP1 FRET inh 33 (no result: SENP7 block, SENP8 block-2, SENP6 inh)
COc1ccc(C(=O)OCC(=O)c2ccc3c(c2)NC(=O)CO3)cc1S(=O)(=O)N1CCOCC1	none
CCOC(=O)c1c2c(n(Cc3ccccc3)c1C)C(=O)C(=O)c1ccccc1-2	SENP8 block-1 100 (no result: SENP7 block, SENP8 block-2, SENP6 inh)
Cc1ccc(NC(=O)CN2CCc3cc4c(cc3C2)OCCCO4)cc1C	none
COc1cccc(C=NNc2ccc([N+](=O)[O-])cn2)c1OC	none (no result: SENP7 block, SENP8 block-2, SENP6 inh)
COc1cc(/C=C2\SC(=S)N(NS(=O)(=O)c3ccc(C)cc3)C2=O)ccc1O	SENP1 FRET inh 91
Oc1cccc2cnccc12	none
CCC(C)[C@H](NC(=O)Nc1ccc(S(N)(=O)=O)cc1)C(=O)O (stereo partly specified)	none
CN1C(=O)/C(=C/c2ccc(-c3ccccc3[N+](=O)[O-])o2)SC1=Nc1ccc(Cl)c(C(=O)O)c1	SENP8 block-1 42 (no result: SENP7 block, SENP8 block-2, SENP6 inh)
Cc1ccc(Nc2ccc([N+](=O)[O-])ccc2=O)cc1	SENP8 block-1 43
CCNC(=S)NNC(=O)c1cc(Br)cs1	none
COc1cc(C=NNc2ccc(S(=O)(=O)Nc3ccccc3C(=O)O)cc2[N+](=O)[O-])ccc1O	SENP8 block-1 46
CCCN1/C(=C2/SC(=S)N(CC)C2=O)C=Cc2ccccc21	SENP8 block-1 41
CC(C)c1ccc(/C=C/c2ccc(=O)n(C)n2)cc1	SENP7 block 84, SENP8 block-2 69, SENP6 inh 84
CC(C)(C)OC(=O)CN1C(=O)S/C(=C\c2ccc(-c3cccc(C(=O)O)c3)o2)C1=O	SENP8 block-2 68.0, SENP6 inh 78.0 (no result: SENP8 block-1, SENP1 FRET inh)
CC1=Nc2cccc3cccc(c23)N1	SENP8 block-1 47
CCOC(=O)c1c2c(n(C)c1C)C(=O)C(=O)c1ccc(Br)cc1-2	SENP8 block-1 114, SENP7 block 97, SENP8 block-2 93, SENP6 inh 94
O=C(Nc1ccon1)Nc1cccc(Cl)c1Cl	none
O=C1/C(=C\c2ccccc2)CCc2c1[nH]c1ccccc21	none
O=c1[nH][nH]c2c(N=Cc3ccccc3O)ccc(F)c12	SENP8 block-1 47 (no result: SENP7 block, SENP8 block-2, SENP6 inh)
COc1ccc(COC(=O)N/N=C(\C)CC(=O)Nc2ccc(Cl)cn2)cc1	none
CCOC(=O)C1CCN(C(=O)c2cc3cc4ccc(C)cc4nc3o2)CC1	none
Cc1csc(NC(=O)c2nn(C)c(C)c2[N+](=O)[O-])n1	none
CCOc1ccc(C=NNc2ccc(S(=O)(=O)Nc3ccccc3C(=O)O)cc2[N+](=O)[O-])cc1OC	SENP8 block-1 52
COc1ccccc1CNC(=O)C(=O)NCC1CCCN1S(=O)(=O)c1cccs1 (stereo unspecified)	none
COc1cc(/C=C2/C(=O)NN(c3ccc(C)c(Cl)c3)C2=O)cc([N+](=O)[O-])c1O	SENP8 block-1 49.5
Cc1cc(C)n(CC(=O)NNC(=O)COc2ccc(Br)cc2F)n1	none
Cc1cc(C)c(C)c(OCC(=O)O/N=C(\N)c2ccccn2)c1	none
NC(=O)c1cc[n+](CC(=O)NC(=O)Nc2ccccc2)cc1	none
CC1=C(C(=O)c2ccccc2)C(c2ccc(N3CCOCC3)cc2)NC(=O)N1 (stereo unspecified)	SENP1 FRET inh 74
Cc1nn(C)cc1S(=O)(=O)Nc1ccc(F)c(F)c1	none
Cc1ccccc1-n1c(SCC(=O)NC2CC2)nc2ccccc2c1=O	none (no result: SENP7 block, SENP8 block-2, SENP6 inh)
Cc1c(CN2CCC(Oc3ccc(C(=O)N4CCCCC4)cc3)CC2)cnn1C	none
Cn1cccc1/C=C1\SC(=S)N(NC(=O)c2ccccc2O)C1=O	SENP8 block-1 47
CCOC(=O)c1c(NC(=O)CN2C(=O)C(=O)N(C(C)C)C2=O)sc(C)c1CC	none
CCOc1cc(/C=C2\SC(=S)N(NS(=O)(=O)c3ccc(C)cc3)C2=O)ccc1O	SENP1 FRET inh 83
CC(c1ccccc1)N(C)C(=O)CSc1nnc(C2CC2)n1C1CC1 (stereo unspecified)	none
COc1cc(SC)ccc1C(=O)Nc1ccccn1	none
CCOC(=O)C1CCN(C2=C(NS(=O)(=O)c3ccc(Cl)cc3)C(=O)c3ccccc3C2=O)CC1	SENP8 block-1 49
CN1CCN(/N=C/c2ccc(-c3ccc([N+](=O)[O-])cc3Cl)o2)CC1	SENP1 FRET inh 79
N/C(=N\OC(=O)c1ccc(Cl)cc1Cl)c1cccnc1	SENP7 block 72, SENP8 block-2 61
CC(=O)c1ccc(NC(=O)CSc2ccc(-c3ccc(-n4cccn4)cc3)nn2)cc1	none
